# Compound activity deposited in PubChem BioAssay by Broad Institute.
# Compounds with a hit are over-represented: about 3.8% of the library has one in this group of screens.
# FN deposition inh = fibronectin deposition inhibition | inhibition, % at 12.6 µM | 350,000 tested, 0.086% active | AH1F fibroblasts, Alexa488-fibronectin deposition fluorescence, overnight | AID 743247;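 active = mean inhibition across replicates of 30% or more, regardless of how many single replicates reach that level; inconclusive = mean under 30% yet at least half of replicates reach 30%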;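 also: positive control wells lacked labelled fibronectin entirely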
#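 Material: AH1F fibroblast monolayer depositing Alexa488-labelled fibronectin into matrix | Input: 10000 AH1F cells/well | Medium: DMEM plus 2% serum, read in PBS | Reagent: Alexa488-fibronectin, 24 nM final in well | Compound dosing: One dose per compound, pinned | Schedule: 1 h adhesion, overnight exposure | Measured by: Fluorescence at 485 nm excitation, 525 nm emission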
# ARNT TACC3 PPI = ARNT/TACC3 interaction disruption | Q9Y6A5 | AlphaScreen His-ARNT PAS-B/GST-TACC3 binding, luminescence; TACC3 fragment carries E629A point mutation | inhibition, % at 9.99 µM | 390,000 tested, 0.66% active | AID 623870;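 active = mean inhibition of replicates at least 50% and at least half of replicates each reaching 50%; inconclusive = half or more replicates reach 50% but mean below 50%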;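 also: 0% = complete ARNT plus TACC3 wells and 100% = ARNT alone without TACC3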
# XiGFP reactiv = activators of X-chromosome reactivation in mouse fibroblasts; XiGFP mouse fibroblasts, % GFP-positive cells imaging, 3 d; cells co-treated with 5-aza-dC sensitizer; scaled so ellipticine positive control = 100%; activation, % at 7.58 µM; 360,000 tested, 0.055% active;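 active = mean normalized replicate activation at least 10% and every replicate at or above 10%; inconclusive = only one of the two criteria met; inactive = mean below 10% and not all replicates reach 10%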;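 also: 0% = median of on-plate neutral control wells and 100% = ellipticine 6 µM median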
#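 System: 68-5-11 XiGFP fibroblast line | Buffer or medium: DMEM containing 5-aza-dC | Compound: Single point | Times: Compounds 3 days, fix/stain 15 min at room temperature | Benchmarks: Positive control ellipticine, 6 µM final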
# DENV2 CPE rescue = DENV2-induced cell death inhibition. DENV2-infected cells, cytopathic effect rescue, plate reader. 350,000 tested, 1.7% active. CPE inhibition, % at 9.99 µM; in the data active = CPE inhibition above about 20%, passing the limit was not always enough; inconclusive = no clear call, values can overlap the other calls; tested in BHK-21 cells;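 also: 0% = median of neutral control wells and 100% = median of positive control wells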
# FGF22 binding = FGF22 (human) thermal shift binding; Q9HCT0; recombinant FGF22 thermal shift, SYPRO orange fluorescence; percent of sucrose octasulfate shift, DMSO zero; activity (Tm shift, normalised), % at 9.99 µM; 340,000 tested, 1.5% active;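 active = mean Tm shift, scaled 0 neutral to 100 positive control, at about 1.3% or above, every replicate too, limit read from the data; inconclusive = no clear call, values can overlap the other calls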
# Target sequence (Q9HCT0 whole entry, looked up): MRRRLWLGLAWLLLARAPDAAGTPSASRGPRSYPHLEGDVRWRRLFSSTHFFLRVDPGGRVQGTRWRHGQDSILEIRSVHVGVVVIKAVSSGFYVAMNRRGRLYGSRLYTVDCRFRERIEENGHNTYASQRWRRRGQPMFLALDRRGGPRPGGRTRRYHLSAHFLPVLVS
# SIRT5 block = blocks human SIRT5 desuccinylation of peptide. Q9NXA8. Purified SirT5, succinyl-peptide AMC, trypsin-coupled fluorescence. inhibition, % at 15 µM. 330,000 tested, 1.1% active. AID 652115; in the data active = inhibition above about 15%; inconclusive = no clear call, values can overlap the other calls
# Target sequence (Q9NXA8 whole entry, looked up): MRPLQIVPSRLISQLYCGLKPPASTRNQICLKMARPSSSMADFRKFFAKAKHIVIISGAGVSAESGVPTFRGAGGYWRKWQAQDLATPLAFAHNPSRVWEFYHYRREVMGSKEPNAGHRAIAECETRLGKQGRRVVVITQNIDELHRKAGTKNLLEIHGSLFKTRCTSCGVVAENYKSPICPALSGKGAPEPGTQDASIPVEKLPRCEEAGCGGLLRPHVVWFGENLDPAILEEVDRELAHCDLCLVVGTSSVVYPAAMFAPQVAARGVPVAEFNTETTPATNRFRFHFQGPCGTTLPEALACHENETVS
# ARNT Alpha ctr = interferes with AlphaScreen signal, flagging false ARNT-TACC3 hits; His-ARNT PASB-GST AlphaScreen artifact counter-screen, luminescence; AC50, µM (titrated, usually from 68 µM), inactives show at the highest dose activity change, negative = signal decrease; 1,200 tested, 50% active; shares compounds with ARNT TACC3 PPI;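 active = every separate test run was called active for a drop in luminescence, with AC50 within twice the top valid dose, actives reach about 71 µM in these data; inconclusive = the separate test runs disagree in their calls; inactive = all runs inactive, including signal change in the wrong direction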
# Active calls of the source: *; u = inconclusive; x = no result shown; + = active, no number; [ ] = another dose, or the depositor's remark.
SMILES,FN deposition inh,ARNT TACC3 PPI,XiGFP reactiv,DENV2 CPE rescue,FGF22 binding,SIRT5 block,others
CCCNC(=O)Nc1ccc2c(c1)OC[C@H](C)N(C(=O)c1ccccc1F)C[C@@H](C)[C@@H](OC)CN(C)C2=O,-13,53*,0,3,0,2,ARNT Alpha ctr=-2%[42 µM]
CCn1c2c(n(C(C)=O)c1=O)C[C@@H](c1ccccc1)[C@@H](C)[C@@H](C(=O)N1CCCC1)C2,0,x,0,50*,41,x,
COc1ccc(C2C(C#N)=C(N)Oc3c2ccc2cccnc32)cc1OC (configuration not stated),-1,62*,0,-2,0,0,ARNT Alpha ctr=-26%
COc1cc(OC)cc(-c2c(-c3cccs3)c3cc(-c4cccc5[nH]ccc45)ccc3n2C)c1,-2,-1,0,5,0,x,
COc1ccc(NC(=O)N(C)C[C@@H]2Oc3ncc(C#CCC(C)C)cc3C(=O)N([C@@H](C)CO)C[C@H]2C)cc1,-8,x,0,-5,0,3,
O=C(C1CCCC1)N1CC2(C1)[C@@H](c1ccccc1)[C@@H](CO)N2Cc1ccc(Cl)cc1,-1,x,0,-7,x,5,
CCC(=O)N1CC2(C1)[C@H](c1ccc(-c3ccccc3OC)cc1)[C@@H](CO)N2C(C)=O,x,x,0,-12,0,6,
COC(=O)c1ccc(N2NC(=O)/C(=C/c3ccc(-c4ccc(Cl)c(C(=O)O)c4)o3)C2=O)cc1,0,4,0,-5,1,23*,
C[C@H]1CN([C@@H](C)CO)C(=O)c2cc(NC(=O)CCCN(C)C)ccc2O[C@@H]1CN(C)S(C)(=O)=O,x,9,0,0,0,1,
COc1cc(C(=O)OCCn2c(=O)c3c(ncn3CCN(C)C)n(C)c2=O)cc(OC)c1OC,1,-1,0,25*,x,-1,
O=C(NC[C@H]1[C@@H](c2ccccc2)[C@@H](CO)N1Cc1ccccn1)C1CC1,x,48*,0,-4,0,-1,ARNT Alpha ctr=-12%[42 µM]
COc1ccc(CN(C)C[C@@H]2Oc3c(NC(=O)c4cnccn4)cccc3C(=O)N([C@H](C)CO)C[C@H]2C)cc1,4,0,0,u,0,-2,
Cc1ccc(NC(=O)CSc2ncc(S(=O)(=O)c3ccccc3)c(=O)[nH]2)cc1C,x,-41,x,x,x,x,
Oc1c(I)cc(I)c2cccnc12,4,55*,0,-8,0,-7,ARNT Alpha ctr=50µM*
COc1cc(/C=C2\S/C(=N/S(=O)(=O)c3ccccc3)NC2=O)c([N+](=O)[O-])cc1OC,x,9.7*,x,x,x,x,ARNT Alpha ctr=-25%
C[C@H]1CN([C@@H](C)CO)C(=O)c2cc(NC(=O)NC3CCCCC3)ccc2O[C@@H]1CN(C)S(=O)(=O)c1cn(C)cn1,x,-7,0,-4,-1,3,
CC=Cc1ccc2n(c1=O)C[C@H]1[C@H](CO)[C@@H](C(=O)NCC3CC3)[C@@H]2N1Cc1ccncc1 (mixture of isomers),x,5,0,-5,0,-9,
COc1cc(C(=O)OCCCN(C)C)cc(OC)c1OC,-3,-3,0,-2,0,x,
Cc1cnc(C(=O)OCC(=O)c2cc(C)n(C)c2C)cn1,-1,-4,0,0,43*,-1,
COc1ccc(N(CC(=O)NCc2ccco2)S(=O)(=O)c2ccccc2)cc1,4,2,0,6,43*,-5,
O=C(C[C@H]1C=C[C@@H](NC(=O)Nc2ccc3c(c2)OCO3)[C@@H](CO)O1)NCc1ccccc1,-8,x,0,x,x,x,
O=C(C[C@@H]1CC[C@@H](NS(=O)(=O)c2ccccc2)[C@H](CO)O1)N1CCN(c2ccccc2)CC1,x,x,-1,-10,x,2,
CCS(=O)(=O)N[C@@H]1C=C[C@H](CC(=O)Nc2ccc(-c3ccccc3)cc2)O[C@@H]1CO,-6,1,0,70*,0,x,
Cc1ccc(S(=O)(=O)N2CC[C@H]3[C@H](CO)Nc4ccc(Br)cc4[C@H]32)cc1,7,-1,0,3,0,1,
O=C(Nc1ccccc1)N1CCCCN2[C@H](C1)[C@H](c1ccc(C#CC3CC3)cc1)[C@@H]2CO,x,+,0,-5,1,6,ARNT Alpha ctr=-32%[38 µM]
